Source: PubChem BioAssay
Shown are actives, neighbours in structure and some others; about 3.1% of the full set was active somewhere.
Apaf-1 inh: human Apaf-1 inhibition; O14727; actives 0.71% (n = 330,000); inhibition, % at 20 µM; reconstituted apoptosome caspase-3 activity, DEVD-Rh110 fluorescence; active = inhibition of at least 40% at 20 µM;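 also: plate controls were DMSO wells for no effect and DEVD-CHO caspase inhibitor wells for full effect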
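Assay system: Apoptosome proteins | Medium: pH 7.5 Hepes buffer with CHAPS, BSA, DTT | Also added: Cytochrome c and DEVD-Rh110 substrate | Times: 30 min plus 50 min, RT | Detection: Rhodamine 110 fluorescence at Ex 480/Em 540 nm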
PAFAH1B3 FP inh: inhibitors of human PAFAH1B3; AID 492972; recombinant PAFAH1B3, FP-rhodamine probe, fluorescence polarization; Q15102; inhibition, % at 3.39 µM; actives 0.28% (n = 340,000);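 active = inhibition above the screen-wide average of all tested compounds plus 3 SD, cut at about 25% in these data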;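 also: 0% = enzyme with DMSO only and 100% = wells lacking PAFAH1B3 protein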
Target sequence (Q15102 whole entry, looked up): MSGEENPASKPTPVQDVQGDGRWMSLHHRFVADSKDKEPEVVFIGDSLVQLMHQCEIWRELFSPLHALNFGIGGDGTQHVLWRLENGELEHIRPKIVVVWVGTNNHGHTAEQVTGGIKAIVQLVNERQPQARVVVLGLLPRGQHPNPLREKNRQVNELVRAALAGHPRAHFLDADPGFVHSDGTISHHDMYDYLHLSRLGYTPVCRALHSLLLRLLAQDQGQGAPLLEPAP
pPAFAH FP inh: inhibitors of human plasma PAF acetylhydrolase (pPAFAH); Q13093; recombinant pPAFAH, FP-rhodamine probe fluorescence polarization; inhibition, % at 3.39 µM; actives 1.5% (n = 330,000); AID 463082;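 active = inhibition above the mean inhibition across the screen plus 3 SD, cut at about 25% in these data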;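 also: inhibitors block binding of the rhodamine activity-based probe so polarization drops; 0% = enzyme with DMSO and 100% = wells lacking pPAFAH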
PAFAH1B2 FP inh: PAFAH1B2 (human) inhibition; P68402; recombinant PAFAH1B2, FP-rhodamine activity probe, fluorescence polarization; inhibition, % at 3.39 µM; actives 1.2% (n = 340,000);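 active = inhibition above the mean of all tested compounds plus 3 SD, cut at about 24% in these data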;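 also: 0% = enzyme with DMSO and 100% = wells lacking PAFAH1B2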
Target sequence (P68402 whole entry, looked up): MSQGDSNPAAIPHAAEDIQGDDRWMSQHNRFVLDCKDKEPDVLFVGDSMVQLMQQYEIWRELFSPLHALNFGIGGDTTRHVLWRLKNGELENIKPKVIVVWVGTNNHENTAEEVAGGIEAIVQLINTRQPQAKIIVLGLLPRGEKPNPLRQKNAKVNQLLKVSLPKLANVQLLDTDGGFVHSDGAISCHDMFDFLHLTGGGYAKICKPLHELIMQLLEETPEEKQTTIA
PAFAH2 inh: inhibitors of human PAFAH2. Q99487. AID 492956. actives 0.99% (n = 340,000). recombinant PAFAH2, FP-rhodamine activity probe, fluorescence polarization. inhibition, % at 3.39 µM;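 active = inhibition above the mean over all tested compounds plus 3 SD, cut at about 30% in these data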;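 also: inhibitors block probe labeling of enzyme so polarization drops; 0% = enzyme with DMSO and 100% = wells lacking PAFAH2 protein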
Apaf-1 inh conf2: confirmation of Apaf-1 inhibitors; shares compounds with Apaf-1 inh; reconstituted apoptosome, caspase-3 DEVD-Rh110 fluorescence; inhibition, % at 20 µM; actives 25% (n = 1,800); AID 504614;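 active = mean inhibition of at least 40% at 20 µM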;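 also: plate controls were DMSO wells for no effect and DEVD-CHO caspase inhibitor control wells for full effect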
Rh110 quench: interferes with Rh110 fluorescence, flagging false Apaf-1 inhibitors; shares compounds with Apaf-1 inh; Rh110 fluorescence interference, quenched caspase reaction; activation (fluorescence interference), % at 20 µM; 1,800 tested, under 10 active; AID 504615;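 active = signal rise of 40% or more at 20 µM, treated as a fluorescence artifact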
Apaf1 inh interf: shows fluorescence interference in the Apaf-1 inhibitor assay format; shares compounds with Apaf-1 inh; fluorescence interference counterscreen, Apaf-1 assay format; IC50, µM; 460 tested, under 10 active; call rule not given here
* = called active by the depositor; . = no result shown.

SMILES	Apaf-1 inh	PAFAH1B3 FP inh	pPAFAH FP inh	PAFAH1B2 FP inh	PAFAH2 inh	Apaf-1 inh conf2	Rh110 quench	others
C[C@H](CO)N1C[C@H](C)[C@@H](CN(C)Cc2ccc(-c3ccccc3)cc2)Oc2c(NC(=O)Cc3ccccc3)cccc2C1=O	43*	-4	-1	0	12	26	-7
COc1ccc(-n2c(NC(=O)c3ccco3)c(C#N)c3nc4ccccc4nc32)cc1	96*	10	15	4	7	93*	3	Apaf1 inh interf=>100
COc1ccc(CN(C)C(=O)/C=C/c2ccc(S(=O)(=O)N3CCCCCC3)cc2)cc1	25	2	9	0	-5	.	.
COc1cccc(N(C(=O)CNC(=O)c2ccco2)C(C(=O)NC2CCCC2)c2ccco2)c1 (stereo not drawn)	7	5	-1	0	16	.	.
Cc1nnc(SCC(=O)Nc2ccc(C(N)=O)cc2)n1-c1ccccc1	-6	7	0	1	3	.	.
CC1CCN(CCc2nc3cc(NC(=O)COc4ccc([N+](=O)[O-])cc4)ccc3n2C)CC1	13	10	4	6	7	.	.
COc1ccc(C(=O)/C=C/C(=O)N(CC(=O)NC2CCCCC2)CC2CCCO2)c(O)c1 (stereo not drawn)	49*	8	5	5	12	10	8
Cc1[nH]n(-c2ccccc2)c(=S)c1C=NCCCN=Cc1c(C)[nH]n(-c2ccccc2)c1=S	63*	13	0	-1	5	-8	1
CCNC(=S)NNC(=O)c1cc(-c2cccnc2)nc2ccccc12	-3	11	1	0	7	.	.
Oc1cc(NCCN2CCOCC2)cc2cccnc12	92*	54*	4	-1	2	80*	-4	Apaf1 inh interf=>100
COc1ccccc1CNC(=O)CN1C(=O)NC(c2ccccc2)(c2ccc(C)c(C)c2)C1=O (stereo not drawn)	66*	2	.	4	5	15	-2
CCCN(CC(=O)Nc1ccccc1C)C(=O)COc1ccc2c(c1)CCC2	60*	-3	1	-4	0	37	5
C[C@H](CO)N1C[C@H](C)[C@@H](CN(C)Cc2ccc(Cl)c(Cl)c2)Oc2c(NC(=O)Cc3ccccc3)cccc2C1=O	44*	-2	3	10	5	24	2
COc1ccc(/C=N/N(c2ccccc2)c2ccccc2)cc1O	7	15	.	7	8	.	.
Cc1ccc(NC(=O)COC(=O)c2ccc3c(c2)OCO3)c(C)c1	2	4	6	6	26	.	.
Cc1ccc(C(=O)NCC(=O)N2CCCCCC2)cc1	5	6	2	-2	2	.	.
O=C(Nc1c(C(=O)N2CCOCC2)cnn1-c1ccccc1)c1ccc(F)cc1	-6	11	5	-3	-6	.	.
Cc1cc(C)c(S(=O)(=O)N2CCN(C(=O)c3ccc(-n4cncn4)c([N+](=O)[O-])c3)CC2)c(C)c1	14	6	0	-1	1	.	.
COc1ccc(NC(=O)C(Cl)=C(Cl)Cl)cn1	8	5	.	1	-4	.	.
Cc1ccc(C(=O)NCC(=O)N2CCCCCCC2)cc1	61*	3	3	-1	5	38	5
CN(C)CCCNC(=O)C[C@H]1C[C@H](C(=O)N2CCCCC2)[C@@]2(CCc3ccccc3)c3[nH]c4cc(-c5ccco5)ccc4c3CCN2C1=O	72*	12	0	2	-9	28	11
CCN(CC)C(=O)[C@H]1C[C@H](CC(=O)NCCCN(C)C)C(=O)N2CCc3c([nH]c4ccc(Cl)cc34)[C@]12C	26	0	3	-3	0	.	.
COc1cccc(C(=O)NCCS(=O)(=O)N2CC(C)CC(C)C2)c1 (stereo not drawn)	7	13	0	5	3	.	.
COc1cc(C2C(C(=O)c3ccc(C)o3)=C(O)C(=O)N2CCCn2ccnc2)cc(OC)c1OC (stereo not drawn)	12	6	-1	0	4	.	.
O=C(CNC(=O)N1CC(=O)Nc2ccccc21)Nc1cccc(F)c1	-7	7	5	2	-1	.	.
Cc1cccc(N(Cc2ccccc2)C(=O)C2CCN(C(=O)c3ccccc3C)CC2)c1	48*	2	3	0	0	37	9
